# Assay results from ChEMBL document CHEMBL2384997, “2-(1H-Pyrazol-4-yl)acetic acids as CRTh2 antagonists” (Bioorg Med Chem Lett, 2013).
# Tests used:
# [1] = biological target: T1, Prostaglandin D2 receptor (Homo sapiens) (UniProt Q13258); test: Inhibition of DP1 receptor (unknown origin) at 10 uM relative to control
# T1 sequence (whole entry): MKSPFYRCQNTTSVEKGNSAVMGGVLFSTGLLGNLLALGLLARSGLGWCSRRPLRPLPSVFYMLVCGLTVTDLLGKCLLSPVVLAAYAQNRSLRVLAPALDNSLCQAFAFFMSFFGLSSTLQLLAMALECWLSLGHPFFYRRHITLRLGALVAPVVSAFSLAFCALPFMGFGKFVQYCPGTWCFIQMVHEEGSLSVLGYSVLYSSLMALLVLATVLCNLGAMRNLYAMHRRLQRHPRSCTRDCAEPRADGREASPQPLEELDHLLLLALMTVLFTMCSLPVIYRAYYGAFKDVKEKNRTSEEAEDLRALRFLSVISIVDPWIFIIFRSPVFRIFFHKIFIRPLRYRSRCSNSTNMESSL
# [2] = biological target: T2, Prostaglandin D2 receptor 2 (Homo sapiens, UniProt Q9Y5Y4); test: Antagonist activity at CRTh2 receptor (unknown origin) overexpressed in CHOK1 cell membranes assessed as inhibition of [35S]-GTPgammaS binding preincubated for 1 hr followed by 50 nM PGD2 and 0.1 nM [35S]-GTPgammaS addition measured after 2 hrs by liquid scintillation counting analysis; format: functional, CHO-K1
# T2 sequence (Q9Y5Y4 whole entry): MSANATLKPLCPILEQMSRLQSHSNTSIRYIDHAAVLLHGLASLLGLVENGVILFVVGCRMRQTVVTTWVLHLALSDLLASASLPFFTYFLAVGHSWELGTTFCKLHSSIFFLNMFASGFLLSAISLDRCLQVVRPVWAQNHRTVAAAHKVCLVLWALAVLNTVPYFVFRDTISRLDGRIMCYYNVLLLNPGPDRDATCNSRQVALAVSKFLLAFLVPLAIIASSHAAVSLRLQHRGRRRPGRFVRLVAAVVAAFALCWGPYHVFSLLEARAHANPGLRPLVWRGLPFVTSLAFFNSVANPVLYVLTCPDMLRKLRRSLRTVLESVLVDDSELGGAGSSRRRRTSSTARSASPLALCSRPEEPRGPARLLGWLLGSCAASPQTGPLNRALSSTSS
# [3] = biological target: T3, Thromboxane A2 receptor (Homo sapiens) (UniProt P21731); test: Inhibition of thromboxane A2 receptor (unknown origin) at 10 uM relative to control
# T3 sequence (whole entry): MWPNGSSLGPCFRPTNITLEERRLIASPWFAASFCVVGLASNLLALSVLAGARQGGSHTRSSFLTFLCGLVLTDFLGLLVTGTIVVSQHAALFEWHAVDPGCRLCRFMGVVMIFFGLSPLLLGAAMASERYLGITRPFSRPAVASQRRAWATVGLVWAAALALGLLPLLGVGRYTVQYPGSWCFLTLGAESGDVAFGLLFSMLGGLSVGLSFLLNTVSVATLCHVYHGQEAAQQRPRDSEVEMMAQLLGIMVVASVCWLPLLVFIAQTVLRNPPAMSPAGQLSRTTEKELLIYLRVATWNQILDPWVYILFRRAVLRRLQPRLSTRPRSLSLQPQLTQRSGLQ
# [4] = biological target: T4, Prostaglandin D2 receptor 2 (Homo sapiens) (UniProt Q9Y5Y4); conditions: CHO-K1
# T4 sequence (whole entry): T2 sequence (Q9Y5Y4 whole entry)
# [5] = Oral bioavailability in rat at 1 mg/kg; format: ADME, organism-based; conditions: in vivo
# [6] = Volume of distribution at steady state in rat at 0.5 mg/kg, iv; format: ADME, organism-based; parameters: dose 0.5 mg/kg, route intravenous; conditions: in vivo, read-out: Vdss
# [7] = Apparent permeability from apical to basolateral side in human Caco2 cells; format: ADME, cell-based; conditions: Caco-2
# [8] = Apparent permeability from basolateral to apical side in human Caco2 cells; format: ADME, cell-based; conditions: Caco-2
# [9] = biological target: T4, Prostaglandin D2 receptor 2 (Homo sapiens); test: Ratio of IC50 for CRTh2 receptor in human whole blood assessed as inhibition of PGD2-induced eosinophil shape change to IC50 for CRTh2 receptor (unknown origin) overexpressed in CHOK1 cells assessed as inhibition of [35S]-GTPgammaS binding; format: functional, cell-based; conditions: CHO-K1
# [10] = Half life in rat at 0.5 mg/kg, iv; format: ADME, organism-based; parameters: dose 0.5 mg/kg, route intravenous; conditions: in vivo
# [11] = Clearance in rat at 0.5 mg/kg, iv; format: ADME, organism-based; parameters: dose 0.5 mg/kg, route intravenous; conditions: in vivo
# [12] = Lipophilicity , log D of the compound at pH 7.4 by shake-flask method; format: physicochemical; conditions: buffer
# How it was run: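 logD at pH 7.4 by shake-flask.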
# [13] = Solubility of the compound at pH 1; format: physicochemical; conditions: buffer
# [14] = AUC ( 0 to 24 hrs) in rat at 0.5 mg/kg, iv; format: ADME, organism-based; parameters: time < 24 hr, dose 0.5 mg/kg, route intravenous; conditions: plasma
# [15] = Solubility of the compound at pH 7.4; format: physicochemical; conditions: buffer
# [16] = Dissociation constant, pKa of the compound by potentiometric method; format: physicochemical
# How it was run: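 pKa determined potentiometrically.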
# [17] = Volume of distribution at steady state in rat at 1 mg/kg, iv; format: ADME, organism-based; parameters: dose 1 mg/kg, route intravenous; conditions: in vivo, read-out: Vdss
# [18] = Oral bioavailability in rat at 10 mg/kg; format: ADME, organism-based; conditions: in vivo
# [19] = Plasma protein binding in human by rapid equilibrium dialysis method; format: ADME, cell-free; conditions: read-out: PPB
# How it was run: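 Protein binding by equilibrium dialysis; human plasma diluted to 10%.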
# [20] = AUC ( 0 to 24 hrs) in rat at 1 mg/kg, iv; format: ADME, organism-based; parameters: time < 24 hr, dose 1 mg/kg, route intravenous; conditions: plasma
# [21] = Terminal half life in rat at 1 mg/kg, iv; format: ADME, organism-based; parameters: dose 1 mg/kg, route intravenous; conditions: in vivo, read-out: beta t1/2 (converted)
# [22] = Plasma protein binding in rat by rapid equilibrium dialysis method; format: ADME, cell-free; conditions: read-out: PPB (converted)
# [23] = Clearance in rat at 1 mg/kg, iv; format: ADME, organism-based; parameters: dose 1 mg/kg, route intravenous; conditions: in vivo
# [24] = biological target: T2, Prostaglandin D2 receptor 2; test: Antagonist activity at CRTh2 receptor overexpressed in CHOK1 cell membranes assessed as inhibition of [35S]-GTPgammaS binding in presence of 1% human serum albumin
compound,measurement,setting,value
Cc1c(CC(=O)O)c(-c2ccccc2)nn1Cc1ccccc1Oc1ccccc1,inhibition,[1],< 40%
same,IC50,[2]; read-out: IC50,2 µM
same,inhibition,[3],< 40%
Cc1c(CC(=O)O)c(-c2ccccc2)nn1C(C)c1ccccc1S(=O)(=O)c1ccccc1 (stereo not drawn),IC50,[2]; read-out: IC50,2.9 µM
Cc1c(CC(=O)O)c(-c2ccccc2)nn1Cc1ccccc1S(=O)(=O)N1CCOCC1,inhibition,[1],< 40%
same,IC50,[2]; read-out: IC50,0.089 µM
same,inhibition,[3],< 40%
Cc1c(CC(=O)O)c(-c2ccnc(F)c2)nn1C(c1ccc(F)cc1)c1ccc(F)cc1,IC50,[2]; read-out: IC50,0.31 µM
Cc1c(CC(=O)O)c(-c2ccccc2)nn1Cc1ccccc1C(=O)c1ccccc1,IC50,[2]; read-out: IC50,1.4 µM
Cc1c(CC(=O)O)c(-c2ccccc2)nn1CC1CCCN1S(=O)(=O)c1ccccc1 (stereo not drawn),IC50,[2]; cho-k1,Not Active
Cc1nn(Cc2ccccc2S(=O)(=O)c2ccccc2)c(C)c1CC(=O)O,inhibition,[1],< 40%
same,IC50,[2]; read-out: IC50,0.081 µM
same,inhibition,[3],< 40%
same,T1/2,[4],2 min
Cc1c(Cc2ccccc2S(=O)(=O)c2ccccc2)c2cc(F)ccc2n1CC(=O)O,IC50,[2]; read-out: IC50,0.016 µM
Cc1nn(Cc2ccc3ccccc3n2)c(C)c1CC(=O)O,IC50,[2]; read-out: IC50,> 5 µM
Cc1c(CC(=O)O)c(-c2ccccc2)nn1S(=O)(=O)c1ccc(Cl)c(Cl)c1,IC50,[2]; read-out: IC50,1.6 µM
COc1c(CC(=O)O)c(C)nn1-c1cccc(NC(=O)[C@H]2C[C@@H]2c2ccccc2)c1,IC50,[2]; read-out: IC50,1.6 µM
Cc1c(CC(=O)O)c(-c2ccccc2)nn1C(c1ccc(F)cc1)c1ccc(S(C)(=O)=O)cc1 (stereo not drawn),IC50,[2]; read-out: IC50,5 µM
Cc1c(CC(=O)O)c(-c2ccccc2)nn1Cc1ccc2ccccc2n1,IC50,[2]; read-out: IC50,0.87 µM
Cc1nn(-c2cccc(NC(=O)[C@H]3C[C@@H]3c3ccccc3)c2)c(C)c1CC(=O)O,bioavailability,[5],12%
same,Vd,[6],0.14 L/kg
same,Papp A→B,[7],30 nm/s
same,Papp B→A,[8],60 nm/s
same,Ratio IC50,[9],10
same,half-life,[10],78 min
same,clearance,[11],0.15 L/h/kg
same,logD,[12],0.9
same,IC50,[2]; read-out: IC50,0.23 µM
same,solubility,[13],0.5 mg/mL
same,AUC(0-t) at 24 h,[14],3.36 µg·h/mL
same,solubility,[15],0.8 mg/mL
same,pKa,[16],4.2
Cc1c(CC(=O)O)c(-c2ccccc2)nn1C(c1ccc(F)cc1)c1ccc(F)cc1,IC50,[2]; read-out: IC50,1.1 µM
Cc1c(CC(=O)O)c(-c2ccc(O)nc2)nn1C(c1ccc(F)cc1)c1ccc(F)cc1,IC50,[2]; cho-k1,Not Active
Cc1nn(Cc2ccc(S(C)(=O)=O)cc2)c(C)c1CC(=O)O,IC50,[2]; read-out: IC50,5 µM
Cc1c(CC(=O)O)c(-c2ccccc2)nn1-c1ccnc2ccccc12,IC50,[2]; read-out: IC50,5 µM
Cc1c(CC(=O)O)c(-c2ccccc2)nn1Cc1ccccc1S(=O)(=O)c1ccccc1,Vd,[17],1.6 L/kg
same,Papp A→B,[7],130 nm/s
same,Papp B→A,[8],170 nm/s
same,bioavailability,[18],73%
same,fraction unbound,[19],< 0.001
same,logD,[12],0.7
same,AUC(0-t) at 24 h,[20],1.96 µg·h/mL
same,inhibition,[1],< 40%
same,IC50,[2]; read-out: IC50,0.007 µM
same,half-life,[21],288 min
same,fraction unbound,[22],0.012
same,inhibition,[3],< 40%
same,T1/2,[4],12 min
same,solubility,[13],0.003 mg/mL
same,clearance,[23],0.51 L/h/kg
same,solubility,[15],0.95 mg/mL
same,pKa,[16],4.2
Cc1c(CC(=O)O)c(-c2ccccc2)nn1Cc1ccc(F)cc1S(=O)(=O)N1CCNCC1,IC50,[2]; read-out: IC50,5 µM
Cc1c(CC(=O)O)c(-c2ccccc2)nn1Cc1ccccc1S(=O)(=O)N(C)C,IC50,[2]; read-out: IC50,0.85 µM
Cc1c(CC(=O)O)c(-c2ccccc2)nn1Cc1ccccc1CS(=O)(=O)c1ccccc1,IC50,[2]; read-out: IC50,0.49 µM
O=C(O)Cc1cn(C(c2ccc(F)cc2)c2ccc(F)cc2)nc1-c1ccncc1,IC50,[2]; read-out: IC50,0.29 µM
Cc1c(CC(=O)O)c(-c2ccccc2)nn1Cc1ccc(S(C)(=O)=O)cc1,IC50,[2]; cho-k1,Not Active
COc1ccc(S(=O)(=O)c2ccc(F)cc2)c(Cn2nc(-c3ccccc3)c(CC(=O)O)c2C)c1,IC50,[2]; read-out: IC50,0.036 µM
Cc1c(CC(=O)O)c(-c2ccccc2)nn1Cc1ccccc1-c1ccccc1,IC50,[2]; read-out: IC50,5 µM
Cc1c(CC(=O)O)c(=O)[nH]n1Cc1ccccc1S(=O)(=O)c1ccccc1,inhibition,[1],< 40%
same,inhibition,[3],< 40%
Cc1c(CC(=O)O)c(-c2ccncc2)nn1Cc1ccccc1S(=O)(=O)c1ccccc1,IC50,[24],0.066 µM
same,IC50,[2]; read-out: IC50,0.004 µM
Cc1c(CC(=O)O)c(-c2ccncc2)nn1Cc1ccc(F)cc1,IC50,[2]; read-out: IC50,1.9 µM
Cc1c(CC(=O)O)c(-c2ccncc2)nn1C(c1ccc(F)cc1)c1ccc(F)cc1,inhibition,[1],< 40%
same,IC50,[2]; read-out: IC50,0.046 µM
same,inhibition,[3],< 40%
same,T1/2,[4],30 min
Cc1c(CC(=O)O)c(-c2ccccc2)nn1Cc1ccccc1Cc1ccccc1,inhibition,[1],< 40%
same,IC50,[2]; read-out: IC50,0.1 µM
same,inhibition,[3],< 40%
